Results published in ChEMBL document CHEMBL2417391, “Additional cytotoxic pyridoacridine alkaloids from the ascidian Cystodytes violatinctus and biogenetic considerations” (J Nat Prod, 2013).

Experiments:
Assay type in all cases: functional, cell-based
[1] = tested on: A-375; experiment: Cytotoxicity against human A375 cells after 48 hrs by MTT assay; details: A-375, 48 h
How it was run: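 A375 melanoma cells grown in RPMI complete medium with 10% FBS, 2 mM L-glutamine, penicillin/streptomycin. Seeded 20 × 10^3 cells/well, adhered overnight, then exposed 48 h to serial dilutions from 10−10 to 10−4 M (from 10−2 M DMSO stock) in triplicate. MTT 1 mg/mL added for 3 h, formazan dissolved in 2-propanol/HCl, absorbance 540 nm; IC50 from sigmoidal dose–response fit.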

[2] = tested on: SW480; experiment: Cytotoxicity against human SW480 cells after 48 hrs by MTT assay; details: SW480, 48 h
How it was run: (§1)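 Colon lines HCT116 and SW480 kept in DMEM with 10% FBS, 2 mM L-glutamine, penicillin/streptomycin. 20 × 10^3 cells/well seeded, overnight adhesion, then 48 h treatment at 10−10 to 10−4 M, serially diluted in medium from 10−2 M DMSO stock; triplicates. Viability by MTT (3 h), formazan in 2-propanol/HCl read at 540 nm; IC50 by sigmoidal curve fitting.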

[3] = tested on: HCT-116; experiment: Cytotoxicity against human HCT116 cells after 48 hrs by MTT assay; details: HCT-116, 48 h; how it was run: as §1

| SMILES | IC50 [1] [µM] | IC50 [2] [µM] | IC50 [3] [µM] |
| --- | --- | --- | --- |
| CC(C)=CC(=O)NCCc1c2c3c(ccnc3c3ncsc13)-c1ccccc1N2 | 11.8 | 8.02 | 14.4 |
| CC(C)=CC(=O)NCCc1c2c(c3nccc4c3c1Nc1ccccc1-4)NC(=O)CS2 | > 10 | 9.99 | 19 |
| C/C=C(\C)C(=O)Nc1cc2cc(O)c3nccc4c5ccccc5n1c2c34 | > 10 | > 10 | 18.9 |
| CC(C)=CC(=O)Nc1cc2cc(O)c3nccc4c5ccccc5n1c2c34 | 6 | 8.48 | 4.32 |
| C/C=C(\C)C(=O)NCCc1c2c3c(ccnc3c3ncsc13)-c1ccccc1N2 | > 10 | 3.3 | > 10 |
| C/C=C(\C)C(=O)NCCc1c2c(c3nccc4c3c1Nc1ccccc1-4)NC(=O)CS2 | > 10 | > 10 | > 10 |
| O=C1c2cccnc2-c2nccc3c2c1nc1ccccc13 [ASCIDIDEMIN] | 0.38 | 0.1 | 0.25 |
